Laboratory results as given in ChEMBL document CHEMBL3407437, “Antibacterial drug leads: DNA and enzyme multitargeting” (J Med Chem, 2015).
In brackets after ≈: the same amount, converted by molar mass.

Legend:
[1] = Binding affinity to DNA dodecamer complex (CGCGAATTCGCG)2 (unknown origin) assessed as change in melting temperature by differential scanning calorimetry
Escherichia coli = test: Antimicrobial activity against Escherichia coli K-12 after 3 hrs by broth microdilution method; format: functional, organism-based; details: K-12, 3 h
Staphylococcus aureus [2] = test: Antimicrobial activity against Staphylococcus aureus Newman after 9 hrs by spectrophotometry; format: functional, organism-based
[3] = Inhibition of Escherichia coli UPPS using FPP/IPP as substrate by spectrophotometry
[4] = Inhibition of Staphylococcus aureus UPPS using FPP/IPP as substrate by spectrophotometry
Outline: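 Continuous spectrophotometric assay following UPPS-catalysed condensation of FPP with IPP. IC50 from fit of inhibition data to rectangular hyperbolic dose-response function.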

[5] = Inhibition of FPPS (unknown origin)
[6] = Inhibition of Staphylococcus aureus UPPS
Outline: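 Continuous spectrophotometric assay following UPPS-catalysed condensation of FPP with IPP. Reaction contained 400 µM MESG, 25 µM IPP, 2.5 µM FPP, […] pH 7.5, 0.01% Triton X-100 and 1 mM MgCl2. IC50 from fit of inhibition data to rectangular hyperbolic dose-response function.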

Staphylococcus aureus [7] = test: Antimicrobial activity against Staphylococcus aureus assessed as fractional Inhibitory concentration index; format: functional
Staphylococcus aureus [8] = test: Antimicrobial activity against Staphylococcus aureus; format: functional

Q: With `S=C(Nc1cccc(C2=NCCN2)c1)c1ccc(-c2ccc(C(=S)Nc3cccc(C4=NCCN4)c3)cc2)cc1` as the molecule, how does the ΔTm [1] read?
A: 7.1 °C

Q: And the EC50 (Escherichia coli)?
A: 58 µM

Q: What about the EC50 (Staphylococcus aureus [2]) of the same molecule?
A: 3 µM

Q: What about the IC50 [3] of the same molecule?
A: 9.2 µM

Q: And the IC50 [4]?
A: 3.5 µM

Q: What does the source list for `c1cc2cc(-c3ccc(-c4cc5ccc(C6=NCCCN6)cc5[nH]4)cc3)[nH]c2cc1C1=NCCCN1`?
A: ΔTm [1]: 24 °C; EC50 (Escherichia coli): 0.24 µM; EC50 (Staphylococcus aureus [2]): 0.028 µM; IC50 [3]: 0.68 µM; IC50 [4]: 0.47 µM

Q: Which results are given for `NCCc1cc(Br)cc(C#Cc2cccc(C#Cc3cc(Br)cc(CCN)c3)c2)c1`?
A: ΔTm [1]: -0.1 °C; EC50 (Escherichia coli): 0.97 µM; EC50 (Staphylococcus aureus [2]): 7.6 µM; IC50 [3]: 6.1 µM; IC50 [4]: 1.4 µM

Q: With `O=C(Nc1ccc(C2=NCCN2)cc1)c1ccc(C(=O)Nc2ccc(C3=NCCN3)cc2)c([N+](=O)[O-])c1` as the molecule, how does the ΔTm [1] read?
A: 3.9 °C

Q: And the EC50 (Escherichia coli)?
A: 14 µM

Q: And the EC50 (Staphylococcus aureus [2])?
A: 28 µM

Q: And the IC50 [3]?
A: 4.8 µM

Q: What about the IC50 [4] of the same molecule?
A: 4.9 µM

Q: Which results are given for `C(=C\c1cc2ccc(C3=NCCN3)cc2[nH]1)/c1cc2ccc(C3=NCCN3)cc2[nH]1`?
A: ΔTm [1]: 20 °C; EC50 (Escherichia coli): 1.2 µM; EC50 (Staphylococcus aureus [2]): 0.11 µM; IC50 [3]: 12 µM; IC50 [4]: 5.1 µM

Q: With `N=C(N)c1ccc(OCCCCCOc2ccc(C(=N)N)cc2)cc1` [PENTAMIDINE] as the molecule, how does the ΔTm [1] read?
A: 2.7 °C

Q: What about the EC50 (Escherichia coli) of the same molecule?
A: 12 µM

Q: And the EC50 (Staphylococcus aureus [2])?
A: 4.2 µM

Q: And the IC50 [3]?
A: 400 µM

Q: What about the IC50 [4] of the same molecule?
A: 240 µM

Q: Which ΔTm [1] does the source give for `COc1cccc(NC(=O)c2ccc(-c3ccc(C(=O)Nc4cccc(C5=NCCN5)c4)cc3)cc2)c1` here?
A: 5.2 °C

Q: What about the EC50 (Escherichia coli) of the same molecule?
A: 570 µM

Q: What about the EC50 (Staphylococcus aureus [2]) of the same molecule?
A: 7.7 µM

Q: And the IC50 [3]?
A: 9.4 µM

Q: What about the IC50 [4] of the same molecule?
A: 2.1 µM

Q: Which ΔTm [1] does the source give for `O=C(Nc1cccc(C2=NCCN2)c1)c1ccc(-c2ccc(C(=O)Nc3cccc(C4=NCCN4)c3)cc2)cc1` here?
A: 11 °C

Q: And the IC50 [5]?
A: 2 µM

Q: What about the IC50 [6] of the same molecule?
A: 0.1 µM

Q: What about the “fractional inhibitory concentration index (FICI)” value (Staphylococcus aureus [7]) of the same molecule?
A: 0.25

Q: What about the MIC (Staphylococcus aureus [8]) of the same molecule?
A: 0.25 µg/mL (≈ 0.473 µM)

Q: What does the source list for `OC[C@H]1O[C@@H](Oc2cccc(C#Cc3ccc(C#Cc4cccc(C5=NCCN5)c4)cc3)c2)[C@H](O)[C@@H](O)[C@@H]1O`?
A: ΔTm [1]: -1.2 °C; EC50 (Escherichia coli): 900 µM; EC50 (Staphylococcus aureus [2]): 380 µM; IC50 [3]: 14 µM; IC50 [4]: 5.6 µM

Q: With `O=C(Nc1cccc(O[C@@H]2O[C@H](CO)[C@@H](O)[C@H](O)[C@H]2O)c1)c1ccc(-c2ccc(C(=O)Nc3cccc(C4=NCCN4)c3)cc2)cc1` as the molecule, how does the ΔTm [1] read?
A: 5.8 °C

Q: And the EC50 (Escherichia coli)?
A: > 1500 µM

Q: What about the EC50 (Staphylococcus aureus [2]) of the same molecule?
A: 570 µM

Q: What about the IC50 [3] of the same molecule?
A: 380 µM

Q: What about the IC50 [4] of the same molecule?
A: 530 µM

Q: With `Cn1cc(NC(=O)c2cc(NC(=O)CNC(=N)N)cn2C)cc1C(=O)NCCC(=N)N` [NETROPSIN] as the molecule, how does the ΔTm [1] read?
A: 16 °C

Q: And the EC50 (Escherichia coli)?
A: 570 µM

Q: And the EC50 (Staphylococcus aureus [2])?
A: 11 µM

Q: What about the IC50 [3] of the same molecule?
A: 1400 µM

Q: And the IC50 [4]?
A: 1000 µM

Q: Which ΔTm [1] does the source give for `c1cc2cc(-c3ccc(-c4cc5ccc(C6=NCCN6)cc5[nH]4)cc3)[nH]c2cc1C1=NCCN1` here?
A: 16 °C

Q: And the EC50 (Escherichia coli)?
A: 0.33 µM

Q: And the EC50 (Staphylococcus aureus [2])?
A: 0.029 µM

Q: And the IC50 [3]?
A: 0.36 µM

Q: And the IC50 [4]?
A: 1.7 µM

Q: For `O=C(Nc1cccc(Oc2ccccc2)c1)c1ccc(-c2ccc(C(=O)Nc3cccc(C4=NCCN4)c3)cc2)cc1`, which ΔTm [1] is on record?
A: 0.6 °C

Q: What about the EC50 (Escherichia coli) of the same molecule?
A: > 1500 µM

Q: And the EC50 (Staphylococcus aureus [2])?
A: 10 µM

Q: What about the IC50 [3] of the same molecule?
A: 11 µM

Q: And the IC50 [4]?
A: 5.7 µM

Q: Which ΔTm [1] does the source give for `O=P(O)(O)C(O)(Cc1cccc(-c2cccc(NS(=O)(=O)c3cccc(S(=O)(=O)Nc4cccc(-c5cccc(CC(O)(P(=O)(O)O)P(=O)(O)O)c5)c4)c3)c2)c1)P(=O)(O)O` here?
A: -1 °C

Q: And the EC50 (Escherichia coli)?
A: > 1500 µM

Q: What about the EC50 (Staphylococcus aureus [2]) of the same molecule?
A: 100 µM

Q: What about the IC50 [3] of the same molecule?
A: 0.36 µM

Q: And the IC50 [4]?
A: 0.39 µM

Q: Which ΔTm [1] does the source give for `CCCCCCOc1cccc(NC(=O)c2ccc(-c3ccc(C(=O)Nc4cccc(C5=NCCN5)c4)cc3)cc2)c1` here?
A: 0.7 °C

Q: What about the EC50 (Escherichia coli) of the same molecule?
A: > 1500 µM

Q: What about the EC50 (Staphylococcus aureus [2]) of the same molecule?
A: 280 µM

Q: What about the IC50 [3] of the same molecule?
A: 25 µM

Q: And the IC50 [4]?
A: 8.9 µM

Q: With `O=C(Nc1cccc(C2=NCCCN2)c1)c1ccc(-c2ccc(C(=O)Nc3cccc(C4=NCCCN4)c3)cc2)cc1` as the molecule, how does the ΔTm [1] read?
A: 10 °C

Q: And the EC50 (Escherichia coli)?
A: 0.66 µM

Q: And the EC50 (Staphylococcus aureus [2])?
A: 0.23 µM

Q: What about the IC50 [3] of the same molecule?
A: 5.5 µM

Q: What about the IC50 [4] of the same molecule?
A: 4.5 µM
